Results: ChEMBL document CHEMBL5357038, “Highly efficient, catalyst-free, one-pot sequential four-component synthesis of novel spiroindolinone-pyrazole scaffolds as anti-Alzheimer agents: in silico study and biological screening” (RSC Med Chem, 2024)
The source made the active and inactive calls. The rule behind the calls is not given here.

What was measured:
[1] = target: T1, Cholinesterase (Homo sapiens, UniProt P06276); assay: Inhibition of BuChE (unknown origin) at 50 uM by Ellman's method relative to control
[2] = target: T2, Acetylcholinesterase (Homo sapiens, UniProt P22303); assay: Inhibition of AChE (unknown origin) at 50 uM by Ellman's method relative to control
[3] = target: T1, Cholinesterase; assay: Inhibition of BuChE (unknown origin) by Ellman's method
[4] = target: T2, Acetylcholinesterase; assay: Inhibition of AChE (unknown origin) by Ellman's method
[5] = target: T2, Acetylcholinesterase; assay: Mixed type inhibition of AChE (unknown origin) assessed as change in Vmax by Lineweaver-burk plot analysis; conditions: dose 2-12 µM
How it was run: (§1)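 AChE kinetics run with acetylthiocholine substrate at 0.1–1 mM, with no inhibitor and with several inhibitor concentrations. Lineweaver–Burk double-reciprocal plots (1/V vs 1/[S]) across the inhibitor concentrations assigned the inhibition type and gave Km. Ki was estimated from a secondary plot of the slopes against inhibitor concentration.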

[6] = test system: SH-SY5Y; assay: Cytotoxicity against human SH-SY5Y cells assessed as reduction in cell viability at 5 uM by MTT assay; type: functional, cell-based
How it was run: (§2)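 SH-SY5Y cells were grown in DMEM/F12 with 15% FBS, penicillin (100 units per ml) and streptomycin (100 μg ml−1) at 37 °C in humidified 5% CO2/95% air. After treatment, MTT was added at 0.5 mg ml−1 final for a further 2 h. Formazan was dissolved in DMSO and read at 540 nm. Untreated control cells were set as 100% viability.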

[7] = target: T2, Acetylcholinesterase; assay: Mixed type inhibition of AChE (unknown origin) assessed as inhibition constant by Lineweaver-burk plot analysis; how it was run: as §1
[8] = target: T2, Acetylcholinesterase; assay: Mixed type inhibition of AChE (unknown origin) assessed as increase in Km at 2 to 12 uM by Lineweaver-burk plot analysis; conditions: dose 2-12 µM; how it was run: as §1
[9] = test system: SH-SY5Y; assay: Cytotoxicity against human SH-SY5Y cells assessed as reduction in cell viability at 50 uM by MTT assay; type: functional; how it was run: as §2
[10] = Cytotoxicity against human MC65 cells assessed as reduction in cell viability; type: functional
[11] = target: T2, Acetylcholinesterase; assay: Inhibition of AChE (unknown origin)
[12] = target: T1, Cholinesterase; assay: Inhibition of BuChE (unknown origin)
[13] = target: T2, Acetylcholinesterase; assay: Inhibition of AChE (unknown origin) assessed as inhibition constant; how it was run: as §1
[14] = Selectivity index, ratio of Ki for inhibition of AChE (unknown origin) to Ki for inhibition of BuChE (unknown origin)
[15] = target: T1, Cholinesterase; assay: Inhibition of BuChE (unknown origin) incubated for 15 mins by DTNB reagent based Ellman's method
[16] = target: T2, Acetylcholinesterase; assay: Inhibition of AChE (unknown origin) using acetylthiocholine as substrate incubated for 15 mins by DTNB reagent based Ellman's method

T2 sequence (P22303 whole entry): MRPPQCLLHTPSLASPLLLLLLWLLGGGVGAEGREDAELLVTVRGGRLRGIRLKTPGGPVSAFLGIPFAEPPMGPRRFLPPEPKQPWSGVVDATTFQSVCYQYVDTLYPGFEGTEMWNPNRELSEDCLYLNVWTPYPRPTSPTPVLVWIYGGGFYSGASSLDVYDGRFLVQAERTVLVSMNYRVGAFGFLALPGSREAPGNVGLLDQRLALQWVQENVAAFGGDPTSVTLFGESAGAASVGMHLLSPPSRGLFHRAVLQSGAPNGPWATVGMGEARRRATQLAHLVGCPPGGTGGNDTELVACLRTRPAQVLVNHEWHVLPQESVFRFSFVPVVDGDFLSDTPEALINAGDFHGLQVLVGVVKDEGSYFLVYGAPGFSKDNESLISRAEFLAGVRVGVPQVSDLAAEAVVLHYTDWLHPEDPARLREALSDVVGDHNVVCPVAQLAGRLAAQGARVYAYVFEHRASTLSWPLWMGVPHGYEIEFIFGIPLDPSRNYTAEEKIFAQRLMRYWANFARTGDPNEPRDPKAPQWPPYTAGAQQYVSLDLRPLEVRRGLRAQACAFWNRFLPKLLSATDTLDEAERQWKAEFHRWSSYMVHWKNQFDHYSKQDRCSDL
T1 sequence (P06276 whole entry): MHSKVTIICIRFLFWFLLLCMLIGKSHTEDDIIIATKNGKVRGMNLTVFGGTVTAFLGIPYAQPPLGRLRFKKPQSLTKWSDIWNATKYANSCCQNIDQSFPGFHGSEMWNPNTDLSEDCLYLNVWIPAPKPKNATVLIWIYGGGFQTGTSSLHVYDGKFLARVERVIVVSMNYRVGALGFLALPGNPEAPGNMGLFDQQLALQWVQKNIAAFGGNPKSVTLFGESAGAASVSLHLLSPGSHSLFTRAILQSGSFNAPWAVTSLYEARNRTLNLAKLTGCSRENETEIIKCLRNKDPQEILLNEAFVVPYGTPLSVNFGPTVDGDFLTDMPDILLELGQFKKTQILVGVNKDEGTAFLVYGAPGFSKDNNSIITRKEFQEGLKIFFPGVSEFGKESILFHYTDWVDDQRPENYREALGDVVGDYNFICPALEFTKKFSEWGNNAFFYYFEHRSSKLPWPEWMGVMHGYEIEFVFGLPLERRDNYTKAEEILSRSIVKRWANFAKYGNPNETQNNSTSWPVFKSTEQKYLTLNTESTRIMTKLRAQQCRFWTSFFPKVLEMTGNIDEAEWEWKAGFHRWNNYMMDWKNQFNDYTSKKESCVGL

Cc1ccc(NC2=C([N+](=O)[O-])C3(NN2)C(=O)Nc2ccccc23)cc1C (centres undefined)
inhibition [1]: 31.1% | inhibition [2]: 29.4%

COc1ccc2c(c1)C1(NNC(Nc3ccc(C)c(C)c3)=C1[N+](=O)[O-])C(=O)N2 (centres undefined)
inhibition [1]: 52.3% | IC50 [3]: 47.3 µM | inhibition [2]: inactive

Cc1ccccc1NC1=C([N+](=O)[O-])C2(NN1)C(=O)Nc1c(C(F)(F)F)cccc12 (centres undefined)
inhibition [1]: 37.5% | inhibition [2]: 63.1% | IC50 [4]: 17 µM

O=C1Nc2c(C(F)(F)F)cccc2C12NNC(Nc1cccc(Cl)c1)=C2[N+](=O)[O-] (centres undefined)
inhibition [1]: 18.8% | inhibition [2]: 20.6%

Cc1ccc(NC2=C([N+](=O)[O-])C3(NN2)C(=O)Nc2ccccc23)cc1 (centres undefined)
inhibition [1]: 56.5% | IC50 [3]: 25.1 µM | inhibition [2]: 30.5%

COc1ccc(NC2=C([N+](=O)[O-])C3(NN2)C(=O)Nc2ccccc23)cc1 (centres undefined)
inhibition [1]: 53.4% | IC50 [3]: 34.7 µM | inhibition [2]: 47.8%

O=C1Nc2ccc([N+](=O)[O-])cc2C12NNC(Nc1ccc(Cl)cc1)=C2[N+](=O)[O-] (centres undefined)
inhibition [1]: 21.8% | inhibition [2]: 65.9% | IC50 [4]: 37.1 µM

COc1ccc(NC2=C([N+](=O)[O-])C3(NN2)C(=O)Nc2ccc(OC)cc23)cc1 (centres undefined)
inhibition [1]: inactive | inhibition [2]: 29.7%

O=C1Nc2ccccc2C12NNC(Nc1cccc(Cl)c1)=C2[N+](=O)[O-] (centres undefined)
inhibition [5]: Dose-Dependent Effect | inhibition [1]: 13.9% | Activity [6]: inactive | inhibition [2]: 75.5% | IC50 [4]: 6.02 µM | Ki [7]: 5.59 µM | inhibition [8]: Active | Activity [9]: 64.81%

O=C(Nc1cccc(-c2cc(-c3ccc(Cl)cc3)n[nH]2)c1)c1ccccc1
Activity [10]: 90% | IC50 [11]: 1.94 µM | IC50 [12]: 1.17 µM

NS(=O)(=O)c1cccc(NC(=S)N/N=C2\C(=O)N(Cc3ccccc3)c3ccc([N+](=O)[O-])cc32)c1
Ki [13]: 0.22 µM

O=C1Nc2ccccc2C12NNC(Nc1ccc(O)cc1)=C2[N+](=O)[O-] (centres undefined)
inhibition [1]: 12.9% | inhibition [2]: 41%

COc1ccc(OC)c(NC2=C([N+](=O)[O-])C3(NN2)C(=O)Nc2ccc([N+](=O)[O-])cc23)c1 (centres undefined)
inhibition [1]: 25.1% | inhibition [2]: 55.1% | IC50 [4]: 42.6 µM

Cc1cc(-c2cc3cc([N+](=O)[O-])ccc3oc2=O)n[nH]1
IC50 [11]: 16.3 µM

Cc1ccccc1NC1=C([N+](=O)[O-])C2(NN1)C(=O)Nc1ccc(Cl)cc12 (centres undefined)
inhibition [1]: 73.8% | IC50 [3]: 9.13 µM | inhibition [2]: 21.9%

Cc1cc(Cl)cc2c1N(C)C(=O)/C2=N\NC(=S)Nc1cccc(S(N)(=O)=O)c1
Ki [13]: 0.52 µM | Ratio Ki [14]: 37.7

Cc1ccccc1NC1=C([N+](=O)[O-])C2(NN1)C(=O)Nc1ccc([N+](=O)[O-])cc12 (centres undefined)
inhibition [1]: 38.9% | inhibition [2]: 71.6% | IC50 [4]: 15.5 µM

Cc1ccccc1NC1=C([N+](=O)[O-])C2(NN1)C(=O)Nc1ccccc12 (centres undefined)
inhibition [1]: 60.1% | IC50 [3]: 20 µM | inhibition [2]: 35.4%

O=C1Nc2ccccc2C12NNC(Nc1ccc(Cl)cc1)=C2[N+](=O)[O-] (centres undefined)
inhibition [1]: 14.9% | inhibition [2]: 13.9%

CCOP(=O)(OCC)C(NCc1cccs1)c1cn(-c2ccccc2)nc1-c1ccc(Cl)cc1 (centres undefined)
IC50 [15]: 6.33 µM | IC50 [16]: 0.017 µM

Cc1ccccc1NC1=C([N+](=O)[O-])C2(NN1)C(=O)Nc1ccc(Br)cc12 (centres undefined)
inhibition [1]: 34% | inhibition [2]: 51.8% | IC50 [4]: 41.7 µM

O=C1Nc2c(C(F)(F)F)cccc2C12NNC(Nc1cccc3ccccc13)=C2[N+](=O)[O-] (centres undefined)
inhibition [1]: inactive | inhibition [2]: 39.1%
